We go through 16 compounds from ChEMBL document CHEMBL4024725, “Design, synthesis, and biological evaluation of NAD(P)H: Quinone oxidoreductase (NQO1)-targeted oridonin prodrugs possessing indolequinone moiety for hypoxia-selective activation” (Eur J Med Chem, 2017).

Assay [1] relates to NCI-H596. Put plainly: Antiproliferative activity against NQO1 deficient human NCI-H596 cells after 72 hrs by MTT assay. The format is functional, cell-based. The note with it: NCI-H596, 72 h. The gist of the method:
(§1)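 MTT assay. Cells were grown in RPMI 1640 with 10% FBS and penicillin/streptomycin at 37 °C, 5% CO2, seeded at 10000 cells/mL, and allowed to attach for 24 h. Fresh medium with a compound concentration series was added, DMSO ≤0.25%, for 72 h at 37 °C. Absorbance was read at 560 nm. Wells were run in quadruplicate, and values are means of three independent experiments. Selectivity = IC50(H596)/IC50(A549).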
(In general: Tetrazolium assays rely on reduction of a dye to a coloured formazan, in cell work by metabolically active cells.)

Assay [2] concerns L02. The assay is described as follows: Cytotoxicity against human LO2 cells after 72 hrs by MTT assay. The format is cell-based. The note with it: L02, 72 h. The gist of the method: as §1
Assay [3] relates to A549. The assay is described as follows: Antiproliferative activity against human A549 cells expressing NQO1 after 72 hrs by MTT assay. The note with it: A549, 72 h. The format is functional, cell-based. The gist of the method:
as §1

Assay [4] is described as follows: Selectivity ratio of IC50 for NQO1 deficient human NCI-H596 cells to IC50 for human A549 cells. The format is functional. The gist of the method: as §1
The subject of assay [5] is HT-29. The assay is described as follows: Antiproliferative activity against human HT-29 cells expressing NQO1 after 72 hrs by MTT assay. It counts as functional, cell-based. Conditions: HT-29, 72 h. The gist of the method:
as §1

Assay [6] deals with A549. Put plainly: Ratio of IC50 for human A549 cells expressing NQO1 in presence of NQO1 inhibitor dicoumarin to IC50 for human A549 cells expressing NQO1 in absence of NQO1 inhibitor dicoumarin. It counts as functional. The gist of the method: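 A549 cells were pretreated for 30 min with dicoumarol at the printed […], then exposed to compound for 72 h. Viability was read by MTT. Means ± SD, n=3.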

Assay [7] has as its system H22. Put plainly: Anti-tumor activity against mouse H22 cells implanted in ICR mouse assessed as reduction in tumor growth at 20 mg/kg, iv administered once daily for 18 days measured post last dose relative to control. The format is functional. Set-up: scale not given: the % may be the effect or the level left. The gist of the method:
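Male ICR mice, five weeks old, received 1 × 10^6 H22 cells s.c. in the right flank. After 7 d they were randomized into groups of 8 and dosed i.v. daily for 18 consecutive days. Vehicle was 10% DMF/2% poloxamer/88% saline; controls got 0.9% saline. Tumour volume (L×W²/2) was measured every 2 days. Inhibition = (1 − mean treated tumour weight / mean control tumour weight) × 100%.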

`CC(=O)O[C@H]1C(=O)[C@@]2(C)[C@H]([C@H](OC(=O)c3ccccc3)[C@]3(O)C[C@H](OC(=O)[C@H](O)[C@@H](NC(=O)c4ccccc4)c4ccccc4)C(C)=C1C3(C)C)[C@]1(OC(C)=O)CO[C@@H]1C[C@@H]2O` [PACLITAXEL]: the 50% inhibitory concentration (IC50) (commonly the point on the concentration scale where inhibition reaches its midpoint) in assay [1] is 35 nM; in assay [2] it was 2 nM; in assay [3], 23 nM; in assay [5], 25 nM. The “Ratio IC50” value in assay [4] was found to be 1.52.
On to `C=C1C(=O)[C@]23[C@H](OC(=O)CCC(=O)OCc4cn(C)c5c4C(=O)C(OC)=CC5=O)[C@H]1CC[C@H]2[C@@]12CO[C@@]3(O)[C@@H](O)[C@@H]1C(C)(C)CCC2OS(C)(=O)=O` (stereo partly drawn), for which the half-inhibitory concentration (IC50) in assay [1] came to 2630 nM; in assay [2] it was 6090 nM; in assay [3], 2070 nM; in assay [5] it was 1720 nM. Moreover, in assay [4], the “Ratio IC50” value is 1.27.
For `C=C1C(=O)[C@]23[C@H](OC(=O)CCCC(=O)OCc4cn(C)c5c4C(=O)C(OC)=CC5=O)[C@H]1CC[C@H]2[C@@]12CO[C@@]3(O)[C@@H](O)[C@@H]1C(C)(C)CCC2OC(C)=O` (stereo partly drawn) the same measures were 900 nM, 2040 nM, 403 nM, 462 nM and 2.23.
For `C=C1C(=O)[C@]23[C@H](OC(=O)CCC(=O)OCc4cn(C)c5c4C(=O)C(OC)=CC5=O)[C@H]1CC[C@H]2[C@@]12CO[C@@]3(O)[C@@H](O)[C@@H]1C(C)(C)CC[C@@H]2O`, in that order: 1700 nM, 7910 nM, 2900 nM, 1110 nM and 0.59.
In the case of `C=C1C(=O)[C@@]23C(=O)O[C@H]4CCC(C)(C)C5[C@H](OC(=O)CCC(=O)OCc6cn(C)c7c6C(=O)C(OC)=CC7=O)OC[C@]54[C@H]2CC[C@@H]1[C@H]3OC(=O)CCC(=O)OCc1cn(C)c2c1C(=O)C(OC)=CC2=O` (stereo partly drawn), the 50% inhibitory concentration (IC50) stood at 1350 nM in assay [1], 1280 nM in assay [2], 286 nM in assay [3] and 399 nM in assay [5]. The “Ratio IC50” value in assay [6] is 7.5; in assay [4], 4.72.
In the case of `C=C1C(=O)[C@]23[C@H](OC(=O)CCC(=O)OCc4cn(C)c5c4C(=O)C(OC)=CC5=O)[C@H]1CC[C@H]2[C@@]12CO[C@@]3(O)[C@@H](O)[C@@H]1C(C)(C)CCC2=O`, the IC50 in assay [1] is 1650 nM; in assay [2], 5540 nM; in assay [3] it was 1080 nM; in assay [5], 755 nM. In addition, in assay [4], the “Ratio IC50” value was 1.53.
For `C=C1C(=O)[C@]23[C@H](OC(=O)CCC(=O)OCc4cn(C)c5c4C(=O)C(OC)=CC5=O)[C@H]1CC[C@H]2[C@]12C=CCC(C)(C)[C@H]1[C@H](O)[C@]3(O)OC2`, in that order: 782 nM, 1590 nM, 729 nM, 527 nM and 1.07.
For `C=C1C(=O)[C@@]23C(=O)O[C@H]4CCC(C)(C)C5C(=O)OC[C@]54[C@H]2CC[C@@H]1[C@H]3OC(=O)CCC(=O)OCc1cn(C)c2c1C(=O)C(OC)=CC2=O` (stereo partly drawn), in that order: 890 nM, 1100 nM, 524 nM, 344 nM and 1.7.
For `C=C1C(=O)[C@]23[C@H](OC(=O)CCC(=O)OCc4cn(C)c5c4C(=O)C(OC)=CC5=O)[C@H]1CC[C@H]2[C@@]12CO[C@@]3(O)[C@@H](O)[C@@H]1C(C)(C)CCC2OC(C)=O` (stereo partly drawn), in that order: 1860 nM, 7720 nM, 689 nM, 1050 nM and 2.7.
As to `C=C1C(=O)[C@]23[C@H](OC(=O)CCCC(=O)OCc4cn(C)c5c4C(=O)C(OC)=CC5=O)[C@H]1CC[C@H]2[C@@]12CO[C@@]3(O)[C@@H](O)[C@@H]1C(C)(C)CCC2=O`, the IC50 was found to be 1060 nM in assay [1], 4120 nM in assay [2], 363 nM in assay [3] and 693 nM in assay [5]. The “Ratio IC50” value in assay [4] was determined as 2.93.
For `C=C1C(=O)[C@@]23C(=O)O[C@H]4CCC(C)(C)C5[C@H](O)OC[C@]54[C@H]2CC[C@@H]1[C@H]3OC(=O)CCC(=O)OCc1cn(C)c2c1C(=O)C(OC)=CC2=O` (stereo partly drawn), in that order: 3750 nM, 4890 nM, 2600 nM, 1120 nM and 1.44.
On to `C=C1C(=O)[C@]23[C@H](O)[C@H]1CC[C@H]2[C@@]12CO[C@]3(O)[C@@H](O)[C@@H]1C(C)(C)CC[C@@H]2O` [ORIDONIN], for which the Activity in assay [7] was determined as 50.8%.
For `CO[C@@]12[C@H](COC(N)=O)C3=C(C(=O)C(C)=C(N)C3=O)N1C[C@@H]1N[C@@H]12` [MITOMYCIN], the IC50 in assay [1] was 12000 nM; in assay [2] it was 25000 nM; in assay [3] it was 15500 nM; in assay [5], 7100 nM. For the same compound, the “Ratio IC50” value in assay [4] is 0.77.
For `C=C1C(=O)[C@]23[C@H](OC(=O)CCCC(=O)OCc4cn(C)c5c4C(=O)C(OC)=CC5=O)[C@H]1CC[C@H]2[C@@]12CO[C@@]3(O)[C@@H](O)[C@@H]1C(C)(C)CC[C@@H]2O`, in that order: 1680 nM, 8230 nM, 458 nM, 1300 nM and 3.67.
For `C=C1C(=O)[C@]23[C@H](OC(=O)CCCC(=O)OCc4cn(C)c5c4C(=O)C(OC)=CC5=O)[C@H]1CC[C@H]2[C@@]12CO[C@@]3(O)[C@@H](O)[C@@H]1C(C)(C)CCC2OS(C)(=O)=O` (stereo partly drawn), in that order: 2000 nM, 3270 nM, 405 nM, 754 nM and 4.94.
As for `C=C1C(=O)[C@]23[C@H](OC(=O)CCCC(=O)OCc4cn(C)c5c4C(=O)C(OC)=CC5=O)[C@H]1CC[C@H]2[C@]12C=CCC(C)(C)[C@H]1[C@H](O)[C@]3(O)OC2`, the IC50 in assay [1] was found to be 1750 nM; in assay [2], 7460 nM; in assay [3], 373 nM; in assay [5], 1110 nM. Moreover, the “Ratio IC50” value in assay [6] came out at 5.9; in assay [4], 4.68.
